Hits are enriched below; roughly 4.6% of the tested compounds scored in any of these assays.
Arr AP2 block = inhibitors of beta-arrestin/AP2 binding, primary screen, biochemical, GPCR trafficking, flow cytometry; beta-arrestin 1 C-terminal peptide binding to AP2 beta2-adaptin appendage (human); FITC-arrestin peptide / GST-AP2 beads; AP2 beta2 appendage carries R879A mutation; inhibition, % at 10 µM; 340,000 compounds, 0.31% hits; AID 504490, 2011;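 active = inhibition above a set limit, near 3 SD of compounds lacking own fluorescence, cut at about 54% in these data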;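 also: plate controls were DMSO wells for no effect and 5 µM unlabelled arrestin peptide for full effect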
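system = GST-tagged AP2 beta2-adaptin appendage (R879A) on 4 µm glutathione beads | reagent = FITC-labelled arrestin peptide probe, 50 nM final | schedule = compound with beads 12 min RT, then probe 1 h RT | signal = HyperCyt-sampled flow cytometry, FL1 channel, ex 488/em 535 nm | read-out = percent response from loss of bead-bound FITC fluorescence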
Pemphigus Ab inh = inhibitors of pemphigus antibody binding to DSG3, primary screen, biochemical, bead-based, flow cytometry, scFv-GFP. Desmoglein-3 (Homo sapiens), P32926. DSG3-coupled beads, scFv-anti-DSG3-GFP binding; stronger effect = lower value. binding (percent of control), % at 10 µM. 310,000 compounds, 0.48% hits. AID 588358, 2011;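 active = binding more than 3 SD below its plate's average and above zero; inconclusive = below that plate limit but binding exactly zero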
PolyA inh = polyadenylation inhibitors in yeast reporter cells, primary screen, luminescence, S. cerevisiae; 300,000 compounds, 0.02% hits; S. cerevisiae SKY197-pL101 polyadenylation reporter, beta-gal luminescence; efflux-impaired pdr1/pdr3 knockout yeast; score 100 = 6 SD above DMSO; activity score, % at 12 µM;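 active = lowest replicate activity score at least 50, where 100 means six control SD above control mean; inconclusive = lowest score under 50 but half or more replicates reach 50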;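 also: yeast exposed to compound for 9 h at 30 °C; higher score means more reporter readthrough which indicates perturbed polyadenylation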
NALP3 yeast inh = NALP3 inflammasome inhibitors in reconstituted yeast, primary screen, luminescence, uHTS | Yeast reconstituted NLRP3/ASC/caspase-1, beta-gal luminescence, 24 h | inhibition, % at 10 µM | 330,000 compounds, 0.39% hits | AID 2825, 2010;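 active = inhibition of 50% or more; inactive = inhibition below 50%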;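 also: plate controls were induced DMSO wells for no effect and uninduced yeast grown without galactose for full effect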
NALP1 inh = NALP1 inflammasome inhibitors in reconstituted yeast, colorimetric, S. cerevisiae, triplicate retest | S. cerevisiae NALP1/ASC/caspase-1 growth, X-gal OD620, 72 h | inhibition, % at 10 µM | 280,000 compounds, 0.61% hits | AID 2071, 2009; in the data active = inhibition mostly above about 24%, no sharp cut-off; inactive = mostly below about 32%
ALR H2O2 inh = inhibitors of human ALR sulfhydryl oxidase, primary screen, biochemical, H2O2 detection, HRP-luminol luminescence, single point | AID 485317, 2010 | purified ALR, DTT oxidation | inhibition, % (test concentration not listed) | 290,000 compounds, 3.8% hits;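 active = mean replicate inhibition above about 79%, with every replicate also reaching it, limit read from the data; inconclusive = only one of the two criteria met; inactive = mean below limit and not every replicate reaching it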
Target sequence (P55789 whole entry, looked up): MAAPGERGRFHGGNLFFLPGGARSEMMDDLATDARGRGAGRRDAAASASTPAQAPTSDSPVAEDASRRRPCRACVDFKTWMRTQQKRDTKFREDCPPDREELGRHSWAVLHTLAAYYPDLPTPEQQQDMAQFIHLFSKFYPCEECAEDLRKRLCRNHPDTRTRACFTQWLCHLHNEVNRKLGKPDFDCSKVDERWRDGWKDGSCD
Active calls of the source: *; ? = inconclusive; . = no result shown.

SMILES	Arr AP2 block	Pemphigus Ab inh	PolyA inh	NALP3 yeast inh	NALP1 inh	ALR H2O2 inh
Cc1nc(N/N=C/c2ccc(O)cc2O)cc(N2CCOCC2)n1	-12	113	3	27	-20	95*
COc1ccc(/C=N/NC(=O)CC(=O)NCc2cccnc2)cc1	19	102	6	-1	23*	9
COc1ccc(N2CCN(C(=O)c3ccncc3)CC2)cc1	-2	100	11	-2	-1	50
COc1ccc(OC)c2sc(N(CCCN(C)C)C(=O)CCS(=O)(=O)c3ccccc3)nc12	13	97	5	26	.	52
O=C(CSc1nccn1Cc1ccccc1)NC1CCCC1	-9	97	5	5	20	-4
Cc1cc(S(=O)(=O)Nc2ccc(C(=O)NCC(c3ccccc3)N(C)C)cc2)ccc1F (stereo not given)	15	111	18	8	29*	1
OCc1ccccc1CNCc1ccccc1	1	94	19	18	21	6
O=c1[nH]c(/C=C\c2cccc(Cl)c2)nc(O)c1[N+](=O)[O-]	5	117	-14	18	8	98*
Cc1cccc(N2C(=O)C(O)=C(C(=O)c3cccs3)C2c2cccc(Oc3ccccc3)c2)n1 (stereo not given)	-26	113	8	20	0	98*
S=c1[nH]nc(-c2ccc(Cl)cc2)n1-c1ccc(Cl)cc1	-20	97	-8	23	-14	82*
Nc1ncnc2c1ncn2[C@@H]1O[C@H](CNC(=O)[C@H](N)Cc2cscn2)[C@@H](O)[C@H]1O	5	104	.	.	.	.
COc1ccc(/C=N/NC(=O)c2ccn[nH]2)cc1CSc1ccccn1	-6	94	8	-2	-1	99*
Nc1nnnn1/N=C/c1cccc(O)c1	6	107	-11	16	36	3
COC(=O)c1cccc(NC(=O)/C=C/c2ccc([N+](=O)[O-])cc2)c1	1	96	-12	21	8	0
Cc1ccc(S(=O)(=O)N2CC3(O)CN(C(=O)OC(C)C)N(C(=O)OC(C)C)CC3(OC(=O)NC3CCCC3)C2)cc1 (stereo not given)	.	104	.	.	.	.
Cc1cc(C)nc(NS(=O)(=O)c2ccc(NC(=O)c3ccc(O)cc3O)cc2)n1	42	115	?	16	-3	99*
CNS(=O)(=O)c1ccc2c3c(cccc13)C(=O)N2	10	107	18	13	14	-17
Cc1ccccc1CSCC(=O)Nc1c(C)n(C)n(-c2ccccc2)c1=O	4	102	-13	12	30	98*
Cc1ccc2c(CN3CCC(C(N)=O)CC3)cc(=O)oc2c1C	-2	92	-9	11	15	95*
O=C1c2sc3nc4n(c(=O)c3c2CCC1Br)CCCCC4 (stereo not given)	33	.	-33	24	-12	82*
CCOc1ccc(NCc2cccn2-c2nnc(N3CCC(C(=O)NCCCN4CCCCC4CC)CC3)s2)cc1 (stereo not given)	-14	98	11	-5	-4	99*
Cc1c(CC(=O)O)c(=O)oc2c(C)c(OCc3nn[nH]n3)ccc12	2	88	?	-1	37*	-2
COc1ccccc1-c1coc2cc(O)cc(O)c2c1=O	-2	103	-5	39	22	16
COc1cc(/C=C2/CC/C(=C/c3ccc(O)c(OC)c3)C2=O)ccc1O	14	86	61*	1	.	75
CCOC(=O)c1sc(NC(=O)c2ccc(S(=O)(=O)N(C)C)cc2)cc1C	-2	96	4	-10	41*	2
SMILES	Arr AP2 block	Pemphigus Ab inh	PolyA inh	NALP3 yeast inh	NALP1 inh	ALR H2O2 inh
Cc1cccc(C2N(c3ccc(F)cc3)C(=O)C3CCCN32)c1 (stereo not given)	-4	119	-5	12	.	-1
COc1ccccc1NC(=O)Nn1cnnc1	24	105	-3	-4	-9	-6
COc1cc(C=NNc2ccc(S(=O)(=O)Nc3ccccc3C(=O)O)cc2[N+](=O)[O-])ccc1O	-3	103	.	13	.	99*
O=C1CCCCC1C(O)(C(=O)c1ccccc1)c1ccccc1 (stereo not given)	.	105	.	.	.	.
C=CCn1c(NC(C)c2cc(Cl)ccc2O)nc2ccccc21 (stereo not given)	-2	100	2	18	47*	40
S=c1nc(-c2cccc(Cl)c2)[nH][nH]1	17	102	-5	.	-15	92*
O=C(Nc1ccnn1C1CCNCC1)c1ccc2c(c1)OCO2	16	94	.	.	.	.
CCNC(=S)N/N=C/c1cccs1	-1	113	-14	6	-10	13
CCOC(=O)Nc1sc(NS(=O)(=O)c2ccc(C)cc2)nc1C	33	73*	-14	15	2	30
Oc1cccc2cnccc12	22	99	0	10	.	99*
CN(c1nc(-c2ccc(Br)cc2)cs1)C1CCS(=O)(=O)C1 (stereo not given)	0	101	-7	17	3	2
O=C(CCn1cnc(-c2ccccc2)c1-c1ccccc1)N/N=C/c1ccc(O)cc1	7	98	1	11	24	89*
CCOc1ccc(Oc2ccc(NS(=O)(=O)c3ccc(CCC(=O)O)cc3)cc2)cc1	.	111	.	.	.	.
CC(Oc1ccccc1)C(=O)N1CCN=C1SCc1ccc(F)cc1 (stereo not given)	9	101	?	8	.	96*
Cc1ccc(NC2CCCN(C(=O)c3cc4ncccn4n3)C2)cc1C (stereo not given)	20	92	-1	3	-19	83*
O=C(Cn1cccc1C(=O)c1ccccc1)NCc1ccc(Cl)cc1	9	102	8	11	2	97*
N#Cc1c(-c2ccccc2)nc(SCC(=O)Nc2ccc(OC(F)(F)Cl)cc2)[nH]c1=O	-4	121	11	3	-9	99*
O=C(COC(=O)c1ccc(O)cc1)NC1CCCCCCC1	.	99	.	.	.	.
COc1cc(CC2COC(c3ccc(O)c(OC)c3)C2COC(C)=O)ccc1O (stereo not given)	-2	105	.	-3	-3	82*
Cc1ccc(N2CCN(CC(O)COc3ccccc3)CC2)cc1 (stereo not given)	25	111	-5	20	5	95*
CCN(CC)S(=O)(=O)c1cccc(C(=O)N/N=C/c2cccc(O)c2O)c1	49	102	9	22	11	-10

Screens (PubChem BioAssay)
